Converted amounts (≈) assume the structure as drawn.

The experiment relates to Mycolicibacterium smegmatis. Put plainly: Antimicrobial activity against wild-type Mycobacterium smegmatis SMR5 by microplate Alamar blue assay. In kind it is functional. The method in brief: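 M. smegmatis SMR5 carried either control plasmid pMS2 or rv0194 expression vector pML655. Cells were grown at 37°C in Middlebrook 7H9 with 0.2% glycerol and 0.05% Tween 80, then tested by microplate Alamar blue assay. MIC was the lowest antibiotic concentration reducing culture viability by ≥90%, read by fluorescence (ex 530/em 590 nm, room temperature).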
Background: The colour change of resazurin is a common sign of viable cells or microbes.
Broadly, the MIC is the least concentration at which growth counts as inhibited. High values mean a need for much substance, low ones inhibition by little substance. Turning to `CC1(C)S[C@@H]2[C@H](NC(=O)[C@H](N)c3ccccc3)C(=O)N2[C@H]1C(=O)O` [AMPICILLIN], the minimum inhibitory concentration (MIC) worked out at 125 µg/mL (≈ 358 µM).
On to `O=C(N[C@H](CO)[C@H](O)c1ccc([N+](=O)[O-])cc1)C(Cl)Cl` [CHLORAMPHENICOL], for which 32 µg/mL (≈ 99 µM) was the least that counted as inhibitory (MIC).
`CC[C@H]1OC(=O)[C@H](C)[C@@H](O[C@H]2C[C@@](C)(OC)[C@@H](O)[C@H](C)O2)[C@H](C)[C@@H](O[C@@H]2O[C@H](C)C[C@H](N(C)C)[C@H]2O)[C@](C)(O)C[C@@H](C)C(=O)[C@H](C)[C@@H](O)[C@]1(C)O` [ERYTHROMYCIN] came in with a minimal inhibitory concentration (MIC) of 2.5 µg/mL (≈ 3.41 µM).
Compound `CO[C@@H]1[C@@H](OC(N)=O)[C@@H](O)[C@H](Oc2ccc3c(O)c(NC(=O)c4ccc(O)c(CC=C(C)C)c4)c(=O)oc3c2C)OC1(C)C` [NOVOBIOCIN] yielded a minimal inhibitory concentration (MIC) of 4 µg/mL (≈ 6.53 µM).
The compound `CN(C)[C@@H]1C(O)=C(C(N)=O)C(=O)[C@@]2(O)C(O)=C3C(=O)c4c(O)cccc4[C@@](C)(O)[C@H]3C[C@@H]12` [TETRACYCLINE] returned an MIC of 0.3 µg/mL (≈ 0.675 µM).
In the case of `CN[C@H](CC(C)C)C(=O)N[C@H]1C(=O)N[C@@H](CC(N)=O)C(=O)N[C@H]2C(=O)N[C@H]3C(=O)N[C@H](C(=O)N[C@H](C(=O)O)c4cc(O)cc(O)c4-c4cc3ccc4O)[C@H](O)c3ccc(c(Cl)c3)Oc3cc2cc(c3O[C@@H]2O[C@H](CO)[C@@H](O)[C@H](O)[C@H]2O[C@H]2C[C@](C)(N)[C@H](O)[C@H](C)O2)Oc2ccc(cc2Cl)[C@H]1O` [VANCOMYCIN], the lowest concentration to inhibit growth (MIC) was 1.25 µg/mL (≈ 0.863 µM).

These data come from ChEMBL document CHEMBL1275448, “Identification of a novel multidrug efflux pump of Mycobacterium tuberculosis” (2008).
